# Arr AP2 block: inhibitors of beta-arrestin/AP2 binding, primary screen, biochemical, GPCR trafficking, flow cytometry | AID 504490, 2011 | 340,000 compounds, 0.31% hits | inhibition, % at 10 µM | FITC-arrestin peptide / GST-AP2 beads; AP2 beta2 appendage carries R879A mutation | beta-arrestin 1 C-terminal peptide binding to AP2 beta2-adaptin appendage (human);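 active = inhibition above a set limit, near 3 SD of compounds lacking own fluorescence, cut at about 54% in these data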;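 note: plate controls were DMSO wells for no effect and 5 µM unlabelled arrestin peptide for full effect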
#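 test system = AP2 appendage R879A on GSH beads | buffer or medium = PBS plus Tween 20 (0.05%) and BSA (0.1%) | incubation = 12 min plus 1 h, RT | detection = bead flow cytometry, FITC channel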
# GSK3 alpha inh: blockers of GSK3A enzyme activity – biochemical, luminescence, cell-free homogeneous, HTS, primary screen | inhibition, % at 10 µM | AID 2650, 2010 | GSK-3 alpha kinase, ADP-Glo luminescence, 60 min | 320,000 compounds, 0.1% hits | Glycogen synthase kinase-3 alpha (Homo sapiens), P49840;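 active = more than half of replicates show inhibition above 20%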;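 note: GST-tagged GSK-3 alpha with peptide substrate and 25 µM ATP; 0% = DMSO neutral wells and 100% = GW8510 positive control wells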
# STK33 inh: inhibitors of purified STK33 kinase, primary screen, biochemical, ADP-Glo luminescence, homogeneous, cell-free. Serine/threonine-protein kinase 33 (Homo sapiens), Q9BYT3. inhibition, % at 10 µM. MBP phosphorylation. 320,000 compounds, 0.073% hits;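 active = inhibition at or above 25%, using the most active replicate where run in duplicate; inactive = inhibition below 25%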
# DYRK1A inh: rat Dyrk1A kinase inhibitors, primary screen, biochemical, single point, plate reader; 310,000 compounds, 0.43% hits; ADP-Glo luminescence, NFATc1 peptide; inhibition, % at 12.5 µM; Dual specificity tyrosine-phosphorylation-regulated kinase 1A (Rattus norvegicus), Q63470; in the data active = inhibition above about 50%;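 note: plate controls were vehicle with enzyme for no effect and no enzyme for full effect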
# GSK3beta inhib: human GSK3beta kinase inhibitors, primary screen, biochemical, cell-free homogeneous, HTS. activity score (negative = inhibition), % at 10 µM. GST-GSK3beta kinase, ADP-Glo luminescence, 60 min; hits give low values. 300,000 compounds, 0.038% hits. Glycogen synthase kinase-3 beta (Homo sapiens), P49841;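 active = more than half of replicate wells score below -50%, meaning over 50% inhibition versus plate controls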;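 note: 0% = median DMSO wells and -100% = median GW8510 positive control wells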
# Target sequence (P49841 whole entry, looked up): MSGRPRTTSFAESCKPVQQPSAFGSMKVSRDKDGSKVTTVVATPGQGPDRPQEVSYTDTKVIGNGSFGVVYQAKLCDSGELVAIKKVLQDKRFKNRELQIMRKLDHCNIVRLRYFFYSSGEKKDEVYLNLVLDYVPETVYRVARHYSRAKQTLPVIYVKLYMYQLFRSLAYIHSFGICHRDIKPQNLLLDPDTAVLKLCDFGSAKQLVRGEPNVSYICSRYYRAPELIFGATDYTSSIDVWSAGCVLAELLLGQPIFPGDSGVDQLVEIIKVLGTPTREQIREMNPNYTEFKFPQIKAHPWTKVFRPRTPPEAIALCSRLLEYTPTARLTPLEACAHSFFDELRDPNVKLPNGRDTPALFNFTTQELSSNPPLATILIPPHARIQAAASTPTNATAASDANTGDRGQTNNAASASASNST
#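 Test system: GST-fused GSK3beta enzyme, cell-free | Quantity: 1.6 ng GST-GSK3beta enzyme per well | Reagent: 25 µM ATP with peptide substrate | Schedule: 60 min enzyme reaction, room temperature | Signal: Luminescent ADP-Glo measurement of ADP formed | Read-out basis: Score relative to plate controls | Control set: DMSO and 20 µM GW8510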
# Rin1-Abl PPI inh: inhibitors of Rin1-Abl protein binding, primary screen, biochemical, TR-FRET | inhibition, % at 7.35 µM | 360,000 compounds, 0.4% hits | Tyrosine-protein kinase ABL1 (Homo sapiens) + Ras and Rab interactor 1 (Homo sapiens), …; in the data active = inhibition above about 5%, passing the limit was not always enough
# ADP-Glo artifact: ADP-Glo luciferase interference without Dyrk1A, dose response, artefact control for Dyrk1A inhibitor project, biochemical, luminescence, cherry-pick, set 02; ADP-Glo luciferase artifact assay, no Dyrk1A; 1,300 tested, under 10 active; AC50, µM (top dose mostly 12 µM), inactives show at the highest dose activity change, negative = inhibition; AID 588348, 2011; shares compounds with DYRK1A inh;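 active = fitted half-maximal dose AC50 no more than ten times the top valid tested dose, with luminescence dropping as dose rises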
# The depositor's hits bear a star; nt = not tested or not shown. Shown are actives, neighbours in structure and some others; about 0.99% of the full set was active somewhere.
SMILES,Arr AP2 block,GSK3 alpha inh,STK33 inh,DYRK1A inh,GSK3beta inhib,Rin1-Abl PPI inh,ADP-Glo artifact
CCN1C=CC(=C2C(=O)c3ccccc3C2=O)C=C1,10,3,28*,57*,-5,-9,3%
CS(=O)(=O)c1ccc(-c2cn3cc(C(=O)O)ccc3n2)cc1,13,-2,8,77*,2,2,8%
CC(=O)Nc1ccc(Nc2cc(C)nc3c(-c4ccccc4)cnn23)cc1,9,0,6,55*,nt,3,8%
O=C1N/C(=N/S(=O)(=O)Cc2ccccc2)S/C1=C/c1ccc2c(c1)OCO2,7,71*,15,92*,-3,-3,8%
O=C1NC(=O)/C(=C\c2ccc(Br)o2)S1,13,6,-2,66*,1,2,13%
Cc1ccsc1/C=N/Nc1nc2ccccc2[nH]1,15,nt,nt,20,0,-3,nt
C[N+](C)(CCOc1ccccc1)Cc1ccccc1 (tested in a mixture with another compound),-1,10,1,92*,-3,2,7%
Cc1oc2c(CN3CCCCC3C)c(O)ccc2c(=O)c1-c1ccc(Br)cc1 (configuration not stated),12,0,-1,3,3,2,nt
O=C(c1ccccc1)c1ccc2cc(O)ccc2c1,7,8,14,64*,-7,2,-1%
CCNc1nc(N)nc(-c2cc(Cl)ccc2O)n1,-3,72*,75*,67*,-73*,0,6%
CCOC(=O)C1=C(C)OC(N)=C(C#N)C1c1ccc(O)c(OC)c1 (configuration not stated),-5,-1,0,51*,-4,-2,11%
CCCN1CCc2c(sc(NC(=O)C3CCN(S(=O)(=O)c4cccs4)CC3)c2C(N)=O)C1,44,4,-1,0,-3,1,nt
O=C(NCc1ccccc1Cl)C1CCCN1C(=O)Nc1ccccc1 (configuration not stated),4,-4,0,3,-24,3,nt
CCN(c1ccccc1)S(=O)(=O)c1ccc(C(=O)Nc2ncccc2O)cc1,-1,-1,-3,-4,1,-5,nt
COc1cccc(Nc2nc(NCCO)c3ccccc3n2)c1,-12,nt,7,52*,-1,-3,2%
c1ccc(-c2nnc3sc(Cc4cccs4)nn23)cc1,4,3,0,59*,-3,0,10%
C[C@@]12C(=O)N(CC3CCCO3)CC(=O)N1[C@@H]1c3ccccc3OC[C@@H]1[C@@H]2c1ccccc1 (some centres not stated),-17,nt,nt,45,nt,-2,nt
C=CCNC(=S)Nc1ccc2cn[nH]c2c1,0,23,24,70*,-6,-5,7%
O=C1Nc2ccccc2SC1=Cc1ccccc1,nt,nt,nt,nt,nt,1,nt
Cc1cc(NS(=O)(=O)c2ccc(NC(=O)COc3cc(C)c(Cl)c(C)c3)cc2)no1,-2,1,-2,-2,nt,0,nt
CCC(C)NC(=O)C1CCCN(S(=O)(=O)c2ccc3c(c2)CC(C)N3C(=O)C2CC2)C1 (configuration not stated),10,1,-2,58*,2,1,11%
CCOC(=O)N1CCN(C(=O)C2CCN(C(=O)Nc3ccccc3)CC2)CC1,-3,-2,0,0,nt,3,nt
COc1cccc(C(=O)OCC(=O)NC23CC4CC(CC(C4)C2)C3)c1,0,-2,-1,6,nt,6,nt
O=C1c2ccccc2C(=O)c2c(O)c(O)cc(O)c21,13,nt,nt,24,nt,1,nt
COC(=O)c1[nH]c2cc(OC)ccc2c1N,-3,nt,2,75*,1,0,10%
SMILES,Arr AP2 block,GSK3 alpha inh,STK33 inh,DYRK1A inh,GSK3beta inhib,Rin1-Abl PPI inh,ADP-Glo artifact
N#Cc1c2ccc(O)cc2n2ccccc12,12,26,32*,87*,-11,-2,8%
O=C1CCCC2=C1Sc1ccccc1N2,11,26,6,57*,-23,-9,8%
c1cnc2ncc3sccc3c2c1,8,2,-1,59*,4,-2,9%
COC(=O)c1ccc(NC(=O)Cn2nc(C)c3ccccc3c2=O)cc1,-12,1,-18,-4,2,-2,nt
Cc1ccc(-c2nn[nH]n2)cc1Cl,14,5,0,53*,-4,0,8%
CCN1CCCC1CNC(=O)c1ccc2c(c1)N(Cc1ccccc1F)C(=O)c1ccccc1S2(=O)=O (configuration not stated),25,nt,nt,-3,0,3,nt
CCN(CC)S(=O)(=O)c1ccc(N2CCOCC2)c(NC(=O)c2ccc(N3CCCC3=O)cc2)c1,-33,-2,-1,-6,2,0,nt
NC1=NN(c2c(Cl)cc(Cl)cc2Cl)C(=O)C1,-14,nt,nt,-4,nt,1,nt
CCCS(=O)(=O)NC(=O)C1(C)CCN(C(=O)c2cc(F)cc(F)c2)C1 (configuration not stated),nt,nt,nt,nt,nt,2,nt
O=C(Nc1cccc(O)c1)C1CC(c2ccc(Cl)cc2)=NO1 (configuration not stated),-17,1,-1,3,nt,2,nt
CC(C)C[C@H]1COCCS(=O)(=O)N1Cc1ccc(Cl)c(Cl)c1,4,1,-1,51*,-2,1,8%
C[C@H]1c2cccc(O)c2C(O)=C2C(=O)[C@]3(O)C(O)=C(C(N)=O)C(=O)[C@@H](N(C)C)C3[C@@H](O)C21 (some centres not stated),-5,-2,0,0,1,5,nt
OC(c1cc(C(F)(F)F)nc2c(Cl)cc(Cl)cc12)C1CCCCN1 (configuration not stated),-3,26,1,55*,0,4,7%
COc1ccc(/C=C2\SC(=S)N(C(C)C(=O)NC3C=CS(=O)(=O)C3)C2=O)cc1 (configuration not stated),2,-2,0,77*,-2,1,8%
Cc1ccc(-c2onc3ccc(C=O)cc23)cc1,2,11,2,13,-18,-2,nt
COc1ccc(-c2nc(N)ncc2-c2ccccc2OC)c(O)c1,18,12,4,51*,1,-2,7%
O=C1C(=O)c2ccccc2C(O)=C1CC=C(Cl)Cl,0,nt,nt,66*,nt,0,8%

# Screening data: PubChem, several laboratories
